Laboratory results from ChEMBL document CHEMBL4715682, “Potent trifluoromethoxy, trifluoromethylsulfonyl, trifluoromethylthio and pentafluorosulfanyl containing (1,3,4-oxadiazol-2-yl)benzamides against drug-resistant Gram-positive bacteria” (RSC Med Chem, 2020).
In brackets after ≈: the same amount, converted by molar mass. Activity calls are given as the source filed them. No cut-off for these calls is given here.

Columns and labels:
Type in all cases: functional
[1] = tested on: Staphylococcus aureus; assay: Antibacterial activity against Staphylococcus aureus ATCC 25923 assessed as inhibition of visible bacterial growth incubated for 18 to 20 hrs by CLSI method; details: time 18-20 hrs
Outline: (§1)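 CLSI broth microdilution. Strains grown aerobically overnight on tryptic soy agar at 37 °C, adjusted to 0.5 McFarland and diluted in cation-adjusted Mueller–Hinton broth to about 5×10^5 CFU/mL. Compounds and control drugs serially diluted across the plate. Incubated aerobically at 37 °C for 18-20 h. MIC is the lowest concentration with no visible growth.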

[2] = tested on: Staphylococcus aureus; assay: Antibacterial activity against methicillin-resistant Staphylococcus aureus ATCC 33592 assessed as inhibition of visible bacterial growth incubated for 18 to 20 hrs by CLSI method; details: time 18-20 hrs; outline: as §1
[3] = tested on: Staphylococcus aureus; assay: Antibacterial activity against methicillin-sensitive Staphylococcus aureus ATCC 6538 assessed as inhibition of visible bacterial growth incubated for 18 to 20 hrs by CLSI method; details: time 18-20 hrs; outline: as §1
[4] = tested on: Staphylococcus aureus; assay: Antibacterial activity against methicillin-sensitive Staphylococcus aureus NRS 107 assessed as inhibition of visible bacterial growth incubated for 18 to 20 hrs by CLSI method; details: time 18-20 hrs; outline: as §1
[5] = tested on: Staphylococcus aureus; assay: Antibacterial activity against methicillin-resistant Staphylococcus aureus NRS 119 assessed as inhibition of visible bacterial growth incubated for 18 to 20 hrs by CLSI method; details: time 18-20 hrs; outline: as §1
[6] = tested on: Staphylococcus aureus; assay: Antibacterial activity against methicillin-resistant Staphylococcus aureus NRS382 assessed as inhibition of visible bacterial growth incubated for 18 to 20 hrs by CLSI method; details: time 18-20 hrs; outline: as §1
[7] = tested on: Staphylococcus aureus; assay: Antibacterial activity against methicillin-resistant Staphylococcus aureus NRS383 assessed as inhibition of visible bacterial growth incubated for 18 to 20 hrs by CLSI method; details: time 18-20 hrs; outline: as §1
[8] = tested on: Staphylococcus aureus; assay: Antibacterial activity against methicillin-resistant Staphylococcus aureus NRS384 assessed as inhibition of visible bacterial growth incubated for 18 to 20 hrs by CLSI method; details: time 18-20 hrs; outline: as §1
[9] = tested on: Staphylococcus aureus; assay: Antibacterial activity against methicillin-resistant Staphylococcus aureus NRS123 assessed as inhibition of visible bacterial growth incubated for 18 to 20 hrs by CLSI method; details: time 18-20 hrs; outline: as §1
[10] = tested on: Staphylococcus aureus; assay: Antibacterial activity against methicillin-resistant Staphylococcus aureus NRS385 assessed as inhibition of visible bacterial growth incubated for 18 to 20 hrs by CLSI method; details: time 18-20 hrs; outline: as §1
[11] = tested on: Staphylococcus aureus; assay: Antibacterial activity against methicillin-resistant Staphylococcus aureus NRS386 assessed as inhibition of visible bacterial growth incubated for 18 to 20 hrs by CLSI method; details: time 18-20 hrs; outline: as §1
[12] = tested on: Staphylococcus aureus; assay: Antibacterial activity against methicillin-resistant Staphylococcus aureus NRS387 assessed as inhibition of visible bacterial growth incubated for 18 to 20 hrs by CLSI method; details: time 18-20 hrs; outline: as §1
[13] = tested on: Staphylococcus aureus; assay: Antibacterial activity against vancomycin-resistant Staphylococcus aureus 10 assessed as inhibition of visible bacterial growth incubated for 18 to 20 hrs by CLSI method; details: time 18-20 hrs; outline: as §1
[14] = tested on: Staphylococcus aureus; assay: Antibacterial activity against vancomycin-resistant Staphylococcus aureus 12 assessed as inhibition of visible bacterial growth incubated for 18 to 20 hrs by CLSI method; details: time 18-20 hrs; outline: as §1
[15] = tested on: Staphylococcus epidermidis; assay: Antibacterial activity against Staphylococcus epidermidis NRS101 assessed as inhibition of visible bacterial growth incubated for 18 to 20 hrs by CLSI method; details: time 18-20 hrs
Outline: (§2)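 Broth microdilution per CLSI. Strains grown aerobically overnight on TSA at 37 °C, suspended to 0.5 McFarland, diluted in CAMHB to about 5×10^5 CFU/mL. Agents serially diluted across plate; aerobic incubation 37 °C for 18-20 h. MIC = lowest concentration completely preventing visible growth.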

[16] = tested on: Listeria monocytogenes; assay: Antibacterial activity against Listeria monocytogenes ATCC 19111 assessed as inhibition of visible bacterial growth incubated for 18 to 20 hrs by CLSI method; details: time 18-20 hrs; outline: as §2
[17] = tested on: Staphylococcus aureus; assay: Bactericidal activity against methicillin-resistant Staphylococcus aureus ATCC 33592 assessed as reduction in bacterial growth incubated for 18 hrs by CLSI method
[18] = tested on: Staphylococcus aureus; assay: Antibacterial activity against methicillin-resistant Staphylococcus aureus ATCC 33592 assessed as reduction in bacterial count at 3 x MIC incubated upto 24 hrs by time kill analysis; details: time hrs <=24
Outline: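 Time-kill assay. […] Samples taken at 0, 2, 4, 8, 12 and 24 h, serially diluted in PBS and plated on tryptic soy agar. Viable CFU/mL counted after 18-20 h at 37 °C.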

[19] = tested on: Staphylococcus aureus; assay: Antibacterial activity against methicillin-resistant Staphylococcus aureus NRS484 assessed as inhibition of visible bacterial growth incubated for 18 to 20 hrs by CLSI method; details: time 18-20 hrs; outline: as §1
[20] = tested on: Streptococcus pneumoniae; assay: Antibacterial activity against cephalosporin-resistant Streptococcus pneumoniae ATCC 51916 assessed as inhibition of visible bacterial growth incubated for 18 to 20 hrs by CLSI method; details: time 18-20 hrs; outline: as §1
[21] = tested on: Streptococcus pneumoniae; assay: Antibacterial activity against […] Streptococcus pneumoniae ATCC 700677 assessed as inhibition of visible bacterial growth incubated for 18 to 20 hrs by CLSI method; details: time 18-20 hrs; outline: as §1
[22] = tested on: Enterococcus faecalis; assay: Antibacterial activity against vancomycin- resistant Enterococcus faecalis ATCC 51299 assessed as inhibition of visible bacterial growth incubated for 18 to 20 hrs by CLSI method; details: time 18-20 hrs; outline: as §1
[23] = tested on: Enterococcus faecalis; assay: Antibacterial activity against vancomycin- resistant Enterococcus faecalis ATCC 700221 assessed as inhibition of visible bacterial growth incubated for 18 to 20 hrs by CLSI method; details: time 18-20 hrs; outline: as §1
[24] = tested on: Staphylococcus aureus; assay: Antibacterial activity against methicillin-resistant Staphylococcus aureus USA400 infected in mouse J774 cells assessed as log reduction in intracellular growth at 8 ug/ml incubated for 18 to 22 hrs; details: dose 8.0 µg/ml, time 18-22 hrs
Outline: (§3)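 J774 murine macrophages grown in DMEM with 10% FBS at 37 °C, 5% CO2. Cells infected with MRSA USA400 at MOI about 10:1 for 1 h, then washed with gentamicin to remove extracellular bacteria. Agents added at 8 or 16 μg/mL in triplicate, with DMSO vehicle control, for 24 h. Cells lysed with 0.1% Triton-X, lysates plated on tryptic soy agar, and CFU counted after 18-22 h at 37 °C. Analysed by two-way ANOVA with Dunnett's test.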

[25] = tested on: Staphylococcus aureus; assay: Antibacterial activity against methicillin-resistant Staphylococcus aureus USA400 infected in mouse J774 cells assessed as log reduction in intracellular growth at 16 ug/ml incubated for 18 to 22 hrs; details: dose 16.0 µg/ml, time 18-22 hrs; outline: as §3

**Q.** How did the MIC [1] turn out when `O=C(Nc1nnc(-c2cccs2)o1)c1ccc(C(F)(F)F)s1` was run?
**A.** The MIC was 4 µg/mL (≈ 11.6 µM).

**Q.** And the MIC [2]?
**A.** The MIC was 2 µg/mL (≈ 5.79 µM).

**Q.** How did the MIC [1] turn out when `O=C(Nc1nnc(-c2cccs2)o1)c1ccc(C(F)(F)F)cc1` was run?
**A.** The MIC was 2 µg/mL (≈ 5.89 µM).

**Q.** And the MIC [2]?
**A.** The MIC was 2 µg/mL (≈ 5.89 µM).

**Q.** With `O=C(Nc1nnc(-c2cccs2)o1)c1cccc(C(F)(F)F)n1` as the compound, how does the MIC [1] read?
**A.** The MIC was 16 µg/mL (≈ 47 µM).

**Q.** And the MIC [2]?
**A.** Its MIC is 16 µg/mL (≈ 47 µM).

**Q.** With `O=C(Nc1nnc(-c2cccs2)o1)c1cc(C(F)(F)F)n[nH]1` as the compound, how does the MIC [1] read?
**A.** Its MIC is over 64 µg/mL.

**Q.** What about the MIC [2] of the same compound?
**A.** Its MIC is over 64 µg/mL.

**Q.** What does the source list for `CC(=O)NC[C@H]1CN(c2ccc(N3CCOCC3)c(F)c2)C(=O)O1` [LINEZOLID]?
**A.** MIC [3]: 0.5 µg/mL (≈ 1.48 µM); MIC [4]: 0.5 µg/mL (≈ 1.48 µM); MIC [5]: > 64 µg/mL; MIC [6]: 1 µg/mL (≈ 2.96 µM); MIC [7]: 1 µg/mL (≈ 2.96 µM); MIC [8]: 1 µg/mL (≈ 2.96 µM); MIC [9]: 1 µg/mL (≈ 2.96 µM); MIC [10]: 1 µg/mL (≈ 2.96 µM); MIC [11]: 1 µg/mL (≈ 2.96 µM); MIC [12]: 1 µg/mL (≈ 2.96 µM); MIC [13]: > 64 µg/mL; MIC [14]: > 64 µg/mL; MIC [15]: 1 µg/mL (≈ 2.96 µM); MIC [16]: 0.5 µg/mL (≈ 1.48 µM); MBC [17]: > 128 µg/mL; Activity [18]: 1.7 log10CFU/ml

**Q.** Which results are given for `CSc1ccc(C(=O)Nc2nnc(-c3cccs3)o2)cc1`?
**A.** MIC [1]: 4 µg/mL (≈ 12.6 µM); MIC [2]: 4 µg/mL (≈ 12.6 µM)

**Q.** What does the source list for `O=C(Nc1nnc(-c2cccs2)o1)c1ccc(F)cc1`?
**A.** MIC [1]: 32 µg/mL (≈ 111 µM); MIC [2]: 32 µg/mL (≈ 111 µM)

**Q.** With `O=C(Nc1nnc(-c2cccs2)o1)c1ccc(OC(F)F)cc1` as the compound, how does the MIC [1] read?
**A.** Its MIC is 32 µg/mL (≈ 94.9 µM).

**Q.** And the MIC [2]?
**A.** The MIC was 32 µg/mL (≈ 94.9 µM).

**Q.** Which results are given for `O=C(Nc1nnc(-c2cccs2)o1)c1ccc([N+](=O)[O-])cc1`?
**A.** MIC [1]: 4 µg/mL (≈ 12.6 µM); MIC [2]: 8 µg/mL (≈ 25.3 µM)

**Q.** How did the MIC [19] turn out when `CN[C@H](CC(C)C)C(=O)N[C@H]1C(=O)N[C@@H](CC(N)=O)C(=O)N[C@H]2C(=O)N[C@H]3C(=O)N[C@H](C(=O)N[C@H](C(=O)O)c4cc(O)cc(O)c4-c4cc3ccc4O)[C@H](O)c3ccc(c(Cl)c3)Oc3cc2cc(c3O[C@@H]2O[C@H](CO)[C@@H](O)[C@H](O)[C@H]2O[C@H]2C[C@](C)(N)[C@H](O)[C@H](C)O2)Oc2ccc(cc2Cl)[C@H]1O` [VANCOMYCIN] was run?
**A.** The MIC was over 2 µg/mL.

**Q.** What about the MIC [20] of the same compound?
**A.** The MIC was 0.5 µg/mL (≈ 0.345 µM).

**Q.** What about the MIC [21] of the same compound?
**A.** The MIC was 1 µg/mL (≈ 0.69 µM).

**Q.** What about the MIC [22] of the same compound?
**A.** Its MIC is 32 µg/mL (≈ 22.1 µM).

**Q.** And the MIC [23]?
**A.** The MIC was over 64 µg/mL.

**Q.** What about the MIC [16] of the same compound?
**A.** The MIC was 0.5 µg/mL (≈ 0.345 µM).

**Q.** What about the MBC [17] of the same compound?
**A.** Its MBC is 1 µg/mL (≈ 0.69 µM).

**Q.** And the Activity [24]?
**A.** The Activity was “inactive”.

**Q.** What about the Activity [25] of the same compound?
**A.** The Activity was “inactive”.

**Q.** `O=C(Nc1nnc(-c2cccs2)o1)c1ccc(SC(F)F)cc1` was tested. Which MIC [1] did it give?
**A.** Its MIC is 4 µg/mL (≈ 11.3 µM).

**Q.** And the MIC [2]?
**A.** The MIC was 4 µg/mL (≈ 11.3 µM).

**Q.** For `O=C(Nc1nnc(-c2cccs2)o1)c1ccc(C(F)(F)F)cn1`, which MIC [1] is on record?
**A.** Its MIC is 64 µg/mL (≈ 188 µM).

**Q.** And the MIC [2]?
**A.** Its MIC is 32 µg/mL (≈ 94 µM).
